Active and inactive are the calls of the source. The rule behind the calls is not given here.

What is called IC50 is the concentration that inhibits the measured activity by half. Read a low IC50 as greater potency. The Inhibition is the drop in the measured response relative to a control, in per cent.

One test relates to WISH. The test can be described thus: In vitro inhibitory activity against the growth of WISH cell derived from human cervical carcinoma was determined; Inactive. In kind it is functional, cell-based.
For the molecule `O=c1cc(-c2ccccc2)oc2ccccc12`, the NA result is “inactive”. Same read-out and setting: the same measure for `O=C(O)/C=C/c1ccc(O)c(O)c1`: “inactive”.

In the case of `O=c1cc(-c2ccccc2)oc2ccc([N+](=O)[O-])cc12`, the inhibition entry is “inactive”.

The next test concerns WISH. Put plainly: (§1) In vitro inhibitory activity against the growth of WISH cell derived from human cervical carcinoma was determined. The class given is functional, cell-based. The method in brief:
(§2)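 WISH cells (HeLa-derived; grown in MEM with 10% FBS, 2 mM L-glutamine and antibiotics), 10,000 per well. Cells exposed 72 h at 37 °C to a concentration series of compound given in DMSO/ethanol (1:10), with controls solvent-matched. Total cell number read colorimetrically as hexosaminidase level. IC50, the molar concentration giving 50% growth inhibition, was taken from dose–response curves.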
For the molecule `O=c1cc(-c2ccccc2[N+](=O)[O-])oc2ccccc12`, the IC50 is around 3 µM. The molecule `O=c1cc(-c2ccccc2[N+](=O)[O-])oc2ccc([N+](=O)[O-])cc12` returned an IC50 of around 3 µM. In the case of `CCCCOC(=O)/C=C/c1ccc(O)c(O)c1` [BUTYL CAFFEATE], the IC50 is around 3 µM.

A further test has as its system WISH. Put plainly: In vitro inhibitory activity against the growth of WISH cell derived from human cervical carcinoma was determined; slight reduction in cell growth. In kind it is functional, cell-based.
Take `O=C1CC(c2ccccc2)Oc2ccccc21` (stereo not drawn): the inhibition result is “Weak activity”.

Another test has as its system WISH. Put plainly: In vitro inhibitory activity against the growth of WISH cell derived from human cervical carcinoma was determined; slight effect. In kind it is functional, cell-based.
As to `O=c1cc(-c2ccccc2)oc2c1ccc1ccccc12`, the inhibition entry was “Weak activity”.

As to `O=C(O)/C=C/c1ccccc1`, the inhibition result is “slight effect”. In the case of `COc1cc(OC)c2c(=O)cc(-c3ccccc3)oc2c1`, the inhibition entry is on record as “slight effect”.

Take `O=c1cc(-c2ccccc2)oc2ccc3ccccc3c12`: the inhibition entry is “Weak activity”.

Regarding `O=c1cc(-c2ccc(O)cc2)oc2cc(O)cc(O)c12`, the inhibition entry is “Weak activity”.

On to `O=c1cc(-c2ccccc2)oc2cc(O)cc(O)c12`, for which the inhibition result was “Weak activity”.

In the case of `O=c1c(O)c(-c2ccc(O)c(O)c2)oc2cc(O)cc(O)c12`, the inhibition result was “Weak activity”.

In a further test the test system is WISH. The test is described as §1. In kind it is functional. The method in brief:
as §2
For `CCOC(=O)/C=C/c1ccc(O)c(O)c1` [ETHYL CAFFEATE], the Inhibition came out at 50%. The molecule `O=c1cc(-c2ccccc2[N+](=O)[O-])oc2ccccc12` showed an Inhibition of around 70%. On to `O=c1cc(-c2ccccc2[N+](=O)[O-])oc2ccc([N+](=O)[O-])cc12`, for which the Inhibition is around 70%. The same measure, in the same setting: the same measure for `CCCCOC(=O)/C=C/c1ccc(O)c(O)c1` [BUTYL CAFFEATE]: around 70%.

The values above are taken from ChEMBL document CHEMBL1146683, “Antiproliferative activity of various flavonoids and related compounds: additive effect of interferon-alpha2b” (Bioorg Med Chem Lett, 2004).
